Measured values from ChEMBL document CHEMBL1240339, “Raft nanodomains contribute to Akt/PKB plasma membrane recruitment and activation” (Nat Chem Biol, 2008).
Where “and” joins values, the source holds several entries; their conditions need not be identical. Equal entries are not always repeated. Calls of active or inactive are those of the source. The calls are words filed in the database; no cut-off is given here.

Tests used:
Type in all cases: cell-based
[1] = biological target: RAC-alpha serine/threonine-protein kinase (Mus musculus) (UniProt P31750); experiment: Inhibition of CD-28 triggered Akt phosphorylation in mouse DWT6.11 cells assessed as enzyme phosphorylation at Thr308 by immunoblotting relative to control; details: concentration not given here
Chain of RAC-alpha serine/threonine-protein kinase (Mus musculus) (P31750 whole entry): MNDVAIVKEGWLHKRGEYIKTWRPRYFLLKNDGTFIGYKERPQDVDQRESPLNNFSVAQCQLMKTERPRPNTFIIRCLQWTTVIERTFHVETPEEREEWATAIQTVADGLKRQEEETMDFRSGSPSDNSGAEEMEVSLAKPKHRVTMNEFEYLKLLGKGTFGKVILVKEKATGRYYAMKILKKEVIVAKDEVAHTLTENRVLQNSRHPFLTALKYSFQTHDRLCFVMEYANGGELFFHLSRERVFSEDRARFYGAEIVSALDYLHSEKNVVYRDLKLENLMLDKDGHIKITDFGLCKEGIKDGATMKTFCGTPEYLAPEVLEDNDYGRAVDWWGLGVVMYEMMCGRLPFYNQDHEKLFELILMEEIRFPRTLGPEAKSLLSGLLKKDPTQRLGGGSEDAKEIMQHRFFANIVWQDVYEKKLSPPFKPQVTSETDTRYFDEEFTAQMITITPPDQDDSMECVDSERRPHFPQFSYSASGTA
Method in brief: (§1)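 DWT6.11 mouse T cells were given 25 µM myriocin for 48 h in complete medium, then serum-starved 14–18 h with 25 µM myriocin, then stimulated with CD28 monoclonal antibody. Akt Thr308 and Ser473 phosphorylation induction was quantified by immunoblotting as % of untreated cells, mean ± s.d., n = 3.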

Jurkat [2] = experiment: Inhibition of serine palmitoyltransferase in human Jurkat JA16 cells assessed as lateral diffusion of the outer membrane leaflet-linked FL-PE nanodomain at 25 uM after 14 to 18 hrs by fluorescence correlation spectroscopy
COS-7 [3] = experiment: Inhibition of serine palmitoyltransferase in african green monkey COS7 cells assessed as cholesterol level at 10 uM after 14 to 18 hrs by fluorescence correlation spectroscopy relative to control; design: scale not given: the % may be the effect or the level left; details: Chlorocebus aethiops
[4] = biological target: T1, Squalene synthase (Homo sapiens) (UniProt P37268); experiment: Inhibition of squalene synthase in human Jurkat JA16 cells assessed as cholesterol level at 25 uM after 14 to 18 hrs by fluorescence correlation spectroscopy relative to control; design: scale not given: the % may be the effect or the level left
T1 sequence (whole entry): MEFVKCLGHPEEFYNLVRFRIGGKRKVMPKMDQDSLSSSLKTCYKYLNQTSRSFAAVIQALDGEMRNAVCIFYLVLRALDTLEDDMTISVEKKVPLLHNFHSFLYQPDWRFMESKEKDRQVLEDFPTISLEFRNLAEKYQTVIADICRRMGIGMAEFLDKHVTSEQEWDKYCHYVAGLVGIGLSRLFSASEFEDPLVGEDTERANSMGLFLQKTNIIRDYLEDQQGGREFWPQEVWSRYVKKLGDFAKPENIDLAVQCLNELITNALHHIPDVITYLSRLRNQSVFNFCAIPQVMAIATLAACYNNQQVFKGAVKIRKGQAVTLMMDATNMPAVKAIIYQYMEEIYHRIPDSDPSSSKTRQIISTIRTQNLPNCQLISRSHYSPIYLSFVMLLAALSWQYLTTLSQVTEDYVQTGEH

[5] = biological target: RAC-alpha serine/threonine-protein kinase (Mus musculus) (UniProt P31750); experiment: Inhibition of CD-28 triggered Akt phosphorylation in mouse DWT6.11 cells assessed as enzyme phosphorylation at Ser473 by immunoblotting relative to control; details: concentration not given here; method in brief: as §1
COS-7 [6] = experiment: Inhibition of serine palmitoyltransferase in african green monkey COS7 cells assessed as sphingomyelin level at 10 uM after 14 to 18 hrs by fluorescence correlation spectroscopy relative to control; design: scale not given: the % may be the effect or the level left; details: Chlorocebus aethiops
Jurkat [7] = experiment: Inhibition of serine palmitoyltransferase in human Jurkat JA16 cells assessed as sphingomyelin level at 25 uM after 14 to 18 hrs by fluorescence correlation spectroscopy relative to control; design: scale not given: the % may be the effect or the level left
Mus musculus [8] = organism: Mus musculus; experiment: Inhibition of serine palmitoyltransferase in mouse DWT6.11 cells assessed as cholesterol level at 25 uM after 14 to 18 hrs by fluorescence correlation spectroscopy relative to control; design: scale not given: the % may be the effect or the level left
Mus musculus [9] = organism: Mus musculus; experiment: Inhibition of CD-28 triggered Ras/MAPK in mouse DWT6.11 cells by immunoblotting analysis
Method in brief: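 DWT6.11 cells were pretreated with myriocin (25 µM, 48 h in complete medium, then serum-starved 14–18 h). They were stimulated or not with CD28 monoclonal antibody. The Ras/MAPK pathway was read as ERK phosphorylation by immunoblotting.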

Mus musculus [10] = organism: Mus musculus; experiment: Inhibition of serine palmitoyltransferase in mouse DWT6.11 cells assessed as sphingomyelin level at 25 uM after 14 to 18 hrs by fluorescence correlation spectroscopy relative to control; design: scale not given: the % may be the effect or the level left
COS-7 [11] = experiment: Inhibition of squalene synthase in african green monkey COS7 cells assessed as of cholesterol level at 5 uM after 14 to 18 hrs by fluorescence correlation spectroscopy relative to control; design: scale not given: the % may be the effect or the level left; details: Chlorocebus aethiops
COS-7 [12] = experiment: Inhibition of squalene synthase in african green monkey COS7 cells assessed as cholesterol level at 5 uM after 14 to 18 hrs by fluorescence correlation spectroscopy relative to control; design: scale not given: the % may be the effect or the level left; details: Chlorocebus aethiops
[13] = biological target: T2, Squalene synthase (Mus musculus) (UniProt P53798); experiment: Inhibition of squalene synthase in mouse DWT6.11 cells assessed as sphingomyelin level at 5 uM after 14 to 18 hrs by fluorescence correlation spectroscopy relative to control; design: scale not given: the % may be the effect or the level left
T2 sequence (whole entry): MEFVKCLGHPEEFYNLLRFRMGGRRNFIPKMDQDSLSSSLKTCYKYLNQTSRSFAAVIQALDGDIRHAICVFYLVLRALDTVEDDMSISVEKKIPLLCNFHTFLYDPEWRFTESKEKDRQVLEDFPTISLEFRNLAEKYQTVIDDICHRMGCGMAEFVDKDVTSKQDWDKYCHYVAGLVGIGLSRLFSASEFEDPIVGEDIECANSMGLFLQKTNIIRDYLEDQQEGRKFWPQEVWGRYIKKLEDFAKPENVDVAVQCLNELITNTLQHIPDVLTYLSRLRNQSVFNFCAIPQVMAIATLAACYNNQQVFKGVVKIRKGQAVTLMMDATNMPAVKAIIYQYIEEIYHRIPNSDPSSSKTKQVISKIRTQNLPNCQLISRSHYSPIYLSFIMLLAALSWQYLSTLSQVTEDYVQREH

Jurkat [14] = experiment: Inhibition of serine palmitoyltransferase in human Jurkat JA16 cells assessed as sphingomyelin level at 5 uM after 14 to 18 hrs by fluorescence correlation spectroscopy relative to control; design: scale not given: the % may be the effect or the level left
[15] = biological target: T2, Squalene synthase (Mus musculus); experiment: Inhibition of squalene synthase in mouse DWT6.11 cells assessed as cholesterol level at 5 uM after 14 to 18 hrs by fluorescence correlation spectroscopy relative to control; design: scale not given: the % may be the effect or the level left
[16] = biological target: T1, Squalene synthase (Homo sapiens); experiment: Inhibition of squalene synthase in human Jurkat JA16 cells assessed as cholesterol level at 5 uM after 14 to 18 hrs by fluorescence correlation spectroscopy relative to control; design: scale not given: the % may be the effect or the level left

| Activity [13] | Activity [15] | Activity [16] | Compound | inhibition [1] | Activity (Jurkat [2]) | Activity (COS-7 [3]) | Activity [4] | inhibition [5] | Activity (COS-7 [6]) | Activity (Jurkat [7]) | Activity (Mus musculus [8]) | inhibition (Mus musculus [9]) | Activity (Mus musculus [10]) | Activity (COS-7 [11]) | Activity (COS-7 [12]) | Activity (Jurkat [14]) |
| --- | --- | --- | --- | --- | --- | --- | --- | --- | --- | --- | --- | --- | --- | --- | --- | --- |
| – | – | – | CCCCCCC(=O)CCCCCC/C=C/C[C@@H](O)[C@H](O)[C@@](N)(CO)C(=O)O | 50.8% | 0.9 ms and 0.8 um2/s | 92% | 97% | 51.2% | 30% | 28% | 98% | inactive | 24% | – | – | – |
| 103% | 64% | 81% | C=C(CC[C@]12O[C@H](C(=O)O)[C@@](O)(C(=O)O)[C@](C(=O)O)(O1)[C@H](OC(=O)/C=C/[C@@H](C)C[C@@H](C)CC)[C@H]2O)[C@@H](OC(C)=O)[C@H](C)Cc1ccccc1 | – | – | – | – | – | – | – | – | inactive | – | 90% | 73% | 97% |
